Results from paper PMC2818757 (Peptides, 2009).
Ends that are not written are not given here.

How the values were obtained:
NCI-H69 cells = assay: Phospholipase C / [3H]IP stimulation in SCLC cells NCI-H69; type: cell-based, human; conditions: 0.1 uM peptide alone, 37C, 60 min, mean ± SEM, at least 4 experiments
NCI-N417 cells = assay: Phospholipase C / [3H]IP stimulation in SCLC cells NCI-N417; type: cell-based, human; conditions: 0.1 uM peptide alone, 37C, 60 min, mean ± SEM, at least 4 experiments
In short: (§1)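 SCLC suspension cells (1 × 10^6 cells/ml) were labelled 24 h at 37C with myo-[2-3H]inositol in RPMI with 2% FBS. Cells were washed, held 10 min in PBS pH 7.0 with 20 mM LiCl, then resuspended in HEPES pH 7.4 buffer with LiCl, EGTA, glucose and BSA. Peptide exposure was 60 min at 37C, stopped with ice-cold HCl/methanol. Total [3H]IP was eluted from anion-exchange resin and counted by scintillation; values are expressed as experimental/control.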

NCI-N592 cells = assay: Phospholipase C / [3H]IP stimulation in SCLC cells NCI-N592; type: cell-based, human; conditions: 0.1 uM peptide alone, 37C, 60 min, mean ± SEM, at least 4 experiments
In short: as §1

NCI-H209 cells = assay: Phospholipase C / [3H]IP stimulation in SCLC cells NCI-H209; type: cell-based, human; conditions: 0.1 uM peptide alone, 37C, 60 min, mean ± SEM, at least 4 experiments
Antiserum 8684 = assay: GRP18-27gly #8684 RIA cross-reactivity; type: binding, rabbit; conditions: 125I-labeled GRP-gly tracer; GRP18-27gly standard

Compound | Phospholipase C activity, Experimental/control (NCI-H69 cells) | Phospholipase C activity, Experimental/control (NCI-N417 cells) | Phospholipase C activity, Experimental/control (NCI-N592 cells) | Phospholipase C activity, Experimental/control (NCI-H209 cells) | cross-reactivity with antiserum 8684 (Antiserum 8684)
CSCC[C@H](NC(=O)[C@H](CC(C)C)NC(=O)[C@H](Cc1c[nH]cn1)NC(=O)CNC(=O)[C@@H](NC(=O)[C@H](C)NC(=O)[C@H](Cc1c[nH]c2ccccc12)NC(=O)[C@H](Cc1c[nH]cn1)NC(=O)[C@H](CC(N)=O)NC(=O)CNC(=O)[C@H](CCCNC(=N)N)NC(=O)[C@@H]1CCCN1C(=O)[C@H](Cc1ccc(O)cc1)NC(=O)[C@H](CCSC)NC(=O)[C@H](CCCCN)NC(=O)[C@@H](NC(=O)[C@H](CC(C)C)NC(=O)[C@@H](NC(=O)[C@@H](NC(=O)CNC(=O)CNC(=O)CNC(=O)[C@H](C)NC(=O)[C@@H]1CCCN1C(=O)[C@H](CC(C)C)NC(=O)[C@@H]1CCCN1C(=O)[C@@H](N)C(C)C)[C@@H](C)O)C(C)C)[C@@H](C)O)C(C)C)C(N)=O [GRP, gastrin releasing peptide] | 1.23±0.07 | 1.03±0.01 | 1.03±0.04 | 1.11±0.04 | –
GRP1-27: amidated form of gastrin releasing peptide 1-27 (VPLPAGGGTVLTKMYPRGNHWAVGHLM-NH2; UniProt P07492 24-50, looked up) | – | – | – | – | 60%
GRP18-27: amidated GRP18-27; differs from bombesin by a Gln to His substitution at position 20 | – | – | – | – | 60%
[D-Phe^6, β-Ala^11, Phe^13, Nle^14] Bn(6-14) | 1.31±0.04 | 3.14±0.34 | 1.05±0.04 | 1.17±0.03 | –
bombesin | – | – | – | – | less than 1%
